Our source for the IC50, EC50 and CC50 values is ChEMBL document CHEMBL4049461, “Double-Winged 3-Hydroxypyrimidine-2,4-diones: Potent and Selective Inhibition against HIV-1 RNase H with Significant Antiviral Activity” (J Med Chem, 2017).

A value given as a limit tells only on which side of the number the result lay.

Data set [1] is described as follows: Inhibition of recombinant full length HIV1 reverse transcriptase polymerase domain assessed as decrease in extension of 18 nucleotide DNA primer annealed to 100 nucleotide DNA template after 30 mins. The arrangement: species or system Human immunodeficiency virus 1. An outline of the steps:
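20 nM RT, 40 nM 18-nt primer annealed to 100-nt DNA template, and 10 μM dNTPs in 50 mM Tris pH 7.8, 50 mM NaCl, 1% DMSO, with increasing compound concentrations. Reactions started with 6 mM MgCl2, run 30 min at 37 °C, and stopped with 100 mM EDTA.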

Data set [2] deals with Human immunodeficiency virus 1. Nature of the data set: Antiviral activity against HIV1 infected in CD4/CXCR4/CCR5 expressing human P4R5 cells assessed as inhibition of viral replication preincubated with cells for 24 hrs followed by viral infection measured after 48 hrs by beta-galactosidase reporter gene assay. The following applies: Human immunodeficiency virus 1, P4/R5. The data set is classed as functional. An outline of the steps: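 P4R5 indicator cells (CD4, CXCR4, CCR5; HIV LTR-driven β-galactosidase reporter) seeded 4 × 10³/well in DMEM/10% FBS with puromycin (1 μg/mL). Cells lysed, MUG substrate added, fluorescence β-galactosidase readout.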

Data set [3] in a line: Inhibition of HIV integrase strand transfer activity expressed in Escherichia coli BL21 (DE3) using 5' biotin ATGTGGAAAATCTCTAGCA primer annealed with ACTGCTAGAGATTTTCCACAT 3' Cy5 template preincubated for 10 mins followed by primer/template addition measured after 30 mins by fluorescence assay. On the set-up: species or system Human immunodeficiency virus. An outline of the steps:
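Integrase preincubated 10 min at 25 °C with compound (final 0.13–100 μM, duplicate) in 10 mM HEPES pH 7.5, 10% glycerol, 10 mM MnCl2, 1 mM DTT, 1 μM enzyme. Biotin/Cy5 oligo duplex added; 30 min at 37 °C; EDTA quench.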

Data set [4] in a line: Inhibition of recombinant full length HIV1 reverse transcriptase RNase H domain using RNA/DNA duplex substrate HTS1 assessed as reduction in internal cleavage of RNA strand by fluoresence assay. On the set-up: species or system Human immunodeficiency virus 1. An outline of the steps: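 Full-length HIV RT incubated with fluorescein/Dabcyl-labelled 18-mer RNA/DNA duplex HTS-1, which reports non-specific internal RNA cleavage, across a compound concentration series. Dose-response data fitted by nonlinear regression to logistic curves. IC50 given as mean ± SD from at least two independent experiments.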

The nature of data set [5]: Cytotoxicity against human P4R5 cells by MTS assay. In kind it is cell-based. In general terms: Tetrazolium dyes change colour on reduction, which living cells bring about.

The term IC50 denotes the concentration at which inhibition is half-maximal. The EC50 is the midpoint of the concentration-response curve. For orientation: CC50 means the concentration at which the toxic effect on the cells reaches its halfway point. A lower CC50 goes with greater toxicity to the cells. Consider `O=C(Nc1ccc(-c2ccccc2)cc1)c1c(NCc2ccccc2)[nH]c(=O)n(O)c1=O`, for which the IC50 was above 10 µM in data set [1], above 100 µM in data set [3] and 0.12 µM in data set [4]. The EC50 in data set [2] came to 15 µM. Besides, it took 54 µM to reach half-maximal cytotoxicity in data set [5] (CC50).

Regarding `Cc1ccc(NC(=O)c2c(NCc3ccccc3)[nH]c(=O)n(O)c2=O)cc1`, the IC50 in data set [1] is 10 µM; in data set [3] it was 34 µM; in data set [4], 0.019 µM. In data set [2], the EC50 turned out to be 7.2 µM. In data set [5], this compound had a CC50 of 53 µM.

For `O=C(NCc1cccc(Cl)c1F)c1c(Nc2ccc(-c3ccccc3)cc2)[nH]c(=O)n(O)c1=O`, the IC50 was above 10 µM in data set [1], above 100 µM in data set [3] and 0.059 µM in data set [4].

With `O=C(Nc1ccc(F)cc1F)c1c(NCc2ccccc2)[nH]c(=O)n(O)c1=O`, the concentration for half-maximal inhibition (IC50) is above 10 µM in data set [1], 29 µM in data set [3] and 0.079 µM in data set [4]. Besides, in data set [2], the EC50 was above 20 µM. The CC50 in data set [5] is above 100 µM.

For `O=C(Nc1ccc(-c2ccccc2)cc1)c1c(Nc2ccc(-c3ccccc3)cc2)[nH]c(=O)n(O)c1=O`, the values for the IC50 in data set [1], in data set [3] and in data set [4] were 1.8 µM, above 100 µM and 1 µM, respectively.

With `O=C(Nc1ccccc1)c1c(NCc2ccccc2)[nH]c(=O)n(O)c1=O`, the IC50 in data set [1] is above 10 µM; in data set [3], above 100 µM; in data set [4], 0.027 µM. Besides, the EC50 in data set [2] is 6.9 µM. In data set [5], this compound yielded a CC50 of 52 µM.

On to `O=C(NCc1ccccc1)c1c(NCc2ccc(-c3ccccc3)cc2)[nH]c(=O)n(O)c1=O`, for which the IC50 in data set [1] was above 10 µM; in data set [3] it was 1.6 µM; in data set [4], 0.054 µM. Also, the EC50 in data set [2] is above 20 µM.

Consider `COc1cc2ccccc2cc1/C=N/NC(=O)c1cc(O)c(O)c(O)c1`, for which the IC50 in data set [1] came out at 0.5 µM; in data set [4], 0.2 µM.

As for `O=C(NCc1cc(F)ccc1F)c1c(Nc2ccc(-c3ccccc3)cc2)[nH]c(=O)n(O)c1=O`, the values for the half-maximal inhibitory concentration (IC50) in data set [1], in data set [3] and in data set [4] were 9.5 µM, above 100 µM and 0.05 µM, respectively. Besides, the EC50 in data set [2] was 3.7 µM. This compound had a CC50 in data set [5] above 100 µM.

With `O=C(Nc1cccc2ccccc12)c1c(Nc2ccccc2)[nH]c(=O)n(O)c1=O`, the IC50 was found to be 7.7 µM in data set [1], 3.2 µM in data set [3] and 0.018 µM in data set [4]. In addition, the EC50 in data set [2] is 11.4 µM. Moreover, half-maximal cytotoxicity in data set [5] (CC50) was put at 76.8 µM.

As to `O=C(NCc1ccc(F)cc1)c1c(Nc2ccc(-c3ccccc3)cc2)[nH]c(=O)n(O)c1=O`, the IC50 is above 10 µM in data set [1], above 100 µM in data set [3] and 0.047 µM in data set [4].

Consider `O=C(NCc1ccc(-c2ccccc2)cc1)c1c(NCc2ccc(-c3ccccc3)cc2)[nH]c(=O)n(O)c1=O`, for which the IC50 in data set [1] was above 10 µM; in data set [3] it was above 100 µM; in data set [4], 0.11 µM. In addition, the EC50 in data set [2] is above 20 µM. The compound also came in with a CC50 in data set [5] above 100 µM.

In the case of `O=C(Nc1ccc(-c2ccccc2)cc1)c1c(NCc2ccc(-c3ccccc3)cc2)[nH]c(=O)n(O)c1=O`, the values for the IC50 in data set [1], in data set [3] and in data set [4] were above 10 µM, above 100 µM and 0.14 µM, respectively. In addition, in data set [2], the EC50 was above 20 µM.

Turning to `O=C(NCc1ccccc1)c1c(Nc2ccccc2)[nH]c(=O)n(O)c1=O`, the results for the 50% inhibitory concentration (IC50) in data set [1], in data set [3] and in data set [4] were above 10 µM, 0.23 µM and 0.056 µM, respectively. Besides, the EC50 in data set [2] came out at 0.6 µM. Also, the CC50 in data set [5] was above 100 µM.

For the compound `O=C(Nc1ccc(C(F)(F)F)cc1)c1c(NCc2ccccc2)[nH]c(=O)n(O)c1=O`, the IC50 in data set [1] was above 10 µM; in data set [3], above 100 µM; in data set [4], 0.041 µM. In addition, the EC50 in data set [2] is above 20 µM. Further, the CC50 in data set [5] is above 100 µM.

For `O=C(NCc1ccc(-c2ccccc2)cc1)c1c(NCc2ccccc2)[nH]c(=O)n(O)c1=O`, the half-inhibitory concentration (IC50) is above 10 µM in data set [1], above 100 µM in data set [3] and 0.038 µM in data set [4]. Also, in data set [2], the EC50 is above 20 µM. In addition, the CC50 in data set [5] is above 100 µM.

Consider `O=C(NCc1ccccc1)c1c(Nc2ccc(-c3ccccc3)cc2)[nH]c(=O)n(O)c1=O`, for which the IC50 was above 10 µM in data set [1], 23 µM in data set [3] and 0.11 µM in data set [4].

Turning to `O=C(Nc1ccc(F)cc1)c1c(Nc2ccccc2)[nH]c(=O)n(O)c1=O`, the IC50 was above 10 µM in data set [1], 3.1 µM in data set [3] and 0.004 µM in data set [4]. In addition, in data set [2], the EC50 is 6.1 µM. In data set [5], this compound displayed a CC50 of 58.4 µM.

For the compound `CCc1ccc(NC(=O)c2c(NCc3ccccc3)[nH]c(=O)n(O)c2=O)cc1`, the IC50 was 10 µM in data set [1], above 100 µM in data set [3] and 0.054 µM in data set [4]. For the same compound, in data set [2], the EC50 came to 8.5 µM. The compound also came in with a CC50 in data set [5] above 100 µM.

Regarding `O=C(NCc1ccccc1F)c1c(Nc2ccc(-c3ccccc3)cc2)[nH]c(=O)n(O)c1=O`, the results for the IC50 in data set [1], in data set [3] and in data set [4] were above 10 µM, above 100 µM and 0.04 µM, respectively.

For `O=C(Nc1ccc(F)cc1)c1c(NCc2ccccc2)[nH]c(=O)n(O)c1=O`, the values for the IC50 in data set [1], in data set [3] and in data set [4] were 10 µM, 71 µM and 0.019 µM, respectively. For the same compound, the EC50 in data set [2] was above 20 µM. In data set [5], this compound gave a CC50 above 100 µM.

For the compound `O=C(NCc1cccc(F)c1)c1c(Nc2ccc(-c3ccccc3)cc2)[nH]c(=O)n(O)c1=O`, the figures for the IC50 in data set [1], in data set [3] and in data set [4] were above 10 µM, above 100 µM and 0.049 µM, respectively. The EC50 in data set [2] turned out to be 6.3 µM. For the same compound, the CC50 in data set [5] is above 100 µM.

As for `O=C(Nc1ccc(-c2ccc(F)cc2)cc1)c1c(Nc2ccc(-c3ccccc3)cc2)[nH]c(=O)n(O)c1=O`, the IC50 was 1.6 µM in data set [1], above 100 µM in data set [3] and 0.97 µM in data set [4].

On to `O=C(NCc1ccccc1)c1c(NCc2ccccc2)[nH]c(=O)n(O)c1=O`, for which the IC50 in data set [1] was above 10 µM; in data set [3], 0.14 µM; in data set [4], 0.032 µM. In data set [2], the EC50 came out at 1.4 µM. For the same compound, the CC50 in data set [5] is above 100 µM.

On to `O=C(NCc1ccc(F)cc1F)c1c(Nc2ccc(-c3ccccc3)cc2)[nH]c(=O)n(O)c1=O`, for which the IC50 is 8.6 µM in data set [1], above 100 µM in data set [3] and 0.077 µM in data set [4]. Also, in data set [2], the EC50 was 1.5 µM. For the same compound, the CC50 in data set [5] is above 100 µM.

`O=C(Nc1ccc(C(F)(F)F)cc1)c1c(Nc2ccccc2)[nH]c(=O)n(O)c1=O`: the results for the IC50 in data set [1], in data set [3] and in data set [4] were 8.1 µM, 9.5 µM and 0.038 µM, respectively. Moreover, in data set [2], the EC50 came to 3.5 µM. In addition, in data set [5], the CC50 is above 100 µM.

With `O=C(Nc1ccccc1)c1c(Nc2ccccc2)[nH]c(=O)n(O)c1=O`, the IC50 in data set [1] is above 10 µM; in data set [3] it was 1.5 µM; in data set [4] it was 0.016 µM. Further, the EC50 in data set [2] was found to be 6.6 µM. The same compound had a CC50 in data set [5] above 100 µM.

Take `O=C(Nc1ccccc1)c1c(NCc2ccc(-c3ccccc3)cc2)[nH]c(=O)n(O)c1=O`: the IC50 in data set [1] was above 10 µM; in data set [3], above 100 µM; in data set [4], 0.047 µM. Also, the EC50 in data set [2] is above 20 µM.

Regarding `COc1ccc(-c2ccc(NC(=O)c3c(Nc4ccc(-c5ccccc5)cc4)[nH]c(=O)n(O)c3=O)cc2)cc1`, the results for the IC50 in data set [1], in data set [3] and in data set [4] were 1.4 µM, above 100 µM and 1.2 µM, respectively.

Take `Cc1ccc(NC(=O)c2c(Nc3ccccc3)[nH]c(=O)n(O)c2=O)cc1`: the values for the IC50 in data set [1], in data set [3] and in data set [4] were above 10 µM, 2.6 µM and 0.03 µM, respectively. The EC50 in data set [2] stood at 4.5 µM. In addition, the CC50 in data set [5] was above 100 µM.

As to `O=C(Nc1cccc2ccccc12)c1c(NCc2ccccc2)[nH]c(=O)n(O)c1=O`, the IC50 in data set [1] was above 10 µM; in data set [3], 21 µM; in data set [4], 0.057 µM. The concentration for a half-maximal effect (EC50) in data set [2] was above 20 µM. In data set [5], this compound showed a cytotoxic concentration (CC50) above 100 µM.
